In ChEMBL document CHEMBL1800058, “Lathyrane diterpenoids from the roots of Euphorbia micractina and their biological activities” (J Nat Prod, 2011):
pIC50: −log10 of the molar value. The source made the active and inactive calls. No cut-off for these calls is given here.

Columns and labels:
[1] = system: Human immunodeficiency virus 1; experiment: Antiviral activity against HIV1 harboring vesicular stomatitis virus glycoprotein infected in human 293T cells assessed as inhibition of viral replication at 10 uM after 48 hrs by luciferase activity based luminometer analysis; assay type: functional, organism-based
[2] = system: A549; experiment: Cytotoxicity against human A549 cells at 10^-6 M after 96 hrs by MTT assay; assay type: functional, cell-based
[3] = target: T1, Tyrosine-protein phosphatase non-receptor type 1 (Homo sapiens) (UniProt P18031); experiment: Inhibition of human recombinant GST-tagged PTP1B assessed as conversion of para-nitrophenyl phosphate to para-nitrophenol at 10^-6 M after 10 mins by microplate spectrophotometer analysis
T1 sequence (whole entry): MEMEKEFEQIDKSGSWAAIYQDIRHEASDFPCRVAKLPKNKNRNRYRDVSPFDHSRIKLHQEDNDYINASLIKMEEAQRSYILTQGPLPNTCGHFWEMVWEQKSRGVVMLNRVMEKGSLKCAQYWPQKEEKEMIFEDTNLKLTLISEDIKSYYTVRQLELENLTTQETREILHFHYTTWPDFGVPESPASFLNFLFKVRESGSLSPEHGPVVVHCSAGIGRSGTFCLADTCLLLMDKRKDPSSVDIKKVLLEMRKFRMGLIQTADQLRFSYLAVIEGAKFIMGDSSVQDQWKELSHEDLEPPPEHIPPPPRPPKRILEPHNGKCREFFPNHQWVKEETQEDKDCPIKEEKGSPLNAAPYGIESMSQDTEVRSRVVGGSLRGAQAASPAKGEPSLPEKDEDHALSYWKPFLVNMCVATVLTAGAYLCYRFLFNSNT

[4] = system: MCF7; experiment: Cytotoxicity against human MCF7 cells at 10^-6 M after 96 hrs by MTT assay; assay type: functional, cell-based
[5] = system: KETR3; experiment: Cytotoxicity against human Ketr3 cells at 10^-6 M after 96 hrs by MTT assay; assay type: functional, cell-based
[6] = system: Bel-7402; experiment: Cytotoxicity against human Bel7402 cells at 10^-6 M after 96 hrs by MTT assay; assay type: functional, cell-based
[7] = system: Aorta; experiment: Vasorelaxant activity in Sprague-Dawley rat […] thoracic aorta assessed as inhibition of phenylephrine-induced vasoconstriction at 10^-6 M relative to control; assay type: functional; design: scale not given: the % may be the effect or the level left
Summary of the method: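 Read-out was percent relaxation of phenylephrine-precontracted vessels. Verapamil served as the positive control at the same test concentration.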

[8] = system: BGC-823; experiment: Cytotoxicity against human BGC823 cells at 10^-6 M after 96 hrs by MTT assay; assay type: functional, cell-based
[9] = system: HCT-8; experiment: Cytotoxicity against human HCT8 cells at 10^-6 M after 96 hrs by MTT assay; assay type: functional, cell-based
[10] = system: Liver microsomes; experiment: Antioxidant activity against Fe2+-cystine-induced lipid peroxidation in rat liver microsomes at 10^-6 M after 15 mins by thiobarbituric acid method; assay type: functional; details: Microsome
[11] = system: Human immunodeficiency virus 1; experiment: Antiviral activity against HIV1 harboring vesicular stomatitis virus glycoprotein infected in human 293T cells assessed as inhibition of viral replication after 48 hrs by luciferase activity based luminometer analysis; assay type: functional, organism-based; details: Human immunodeficiency virus 1, HEK-293T

SMILES | Activity [1] | Activity [2] | inhibition [3] | Activity [4] | Activity [5] | Activity [6] | Activity [7] [%] | Activity [8] | Activity [9] | Activity [10] | pIC50 [11]
C/C1=C/C[C@H]2[C@@H](/C=C(\C)C(=O)[C@@]3(O)C[C@H](C)[C@H](OC(=O)/C=C/c4ccccc4)[C@H]3[C@H]1O)C2(C)C | inactive | inactive | inactive | inactive | inactive | inactive | <30 | inactive | inactive | inactive | –
C/C1=C/C[C@H]2[C@H](/C=C(\C)C(=O)[C@@]3(O)C[C@H](C)[C@H](O)[C@@H]3[C@H]1OC(=O)/C=C/c1ccccc1)C2(C)C | inactive | inactive | inactive | inactive | inactive | inactive | <30 | inactive | inactive | inactive | –
COc1ccc(CCN(C)CCCC(C#N)(c2ccc(OC)c(OC)c2)C(C)C)cc1OC (stereo unspecified) [VERAPAMIL] | – | – | – | – | – | – | 44 | – | – | – | –
CC(=O)O[C@]12C[C@H](C)[C@H](O)[C@@H]1[C@H]1O[C@]1(C)CC[C@H]1[C@H](/C=C(\C)C2=O)C1(C)C | inactive | inactive | inactive | inactive | inactive | inactive | <30 | inactive | inactive | inactive | –
C/C1=C\[C@H]2[C@@H](OC(=O)/C=C/c3ccccc3)[C@@H](C)C[C@]2(O)C(=O)/C(C)=C/[C@H]2[C@H](CC1)C2(C)C | inactive | inactive | inactive | inactive | inactive | inactive | <30 | inactive | inactive | inactive | –
C/C1=C\[C@H]2[C@H](CC[C@@]3(C)O[C@@H]3[C@H]3[C@@H](OC(=O)c4ccccc4)[C@@H](C)C[C@]3(OC(=O)c3ccccc3)C1=O)C2(C)C | inactive | inactive | inactive | inactive | inactive | inactive | <30 | inactive | inactive | inactive | –
C/C1=C\[C@H]2[C@@H](O)[C@@H](C)C[C@]2(OC(=O)/C=C/c2ccccc2)C(=O)/C(C)=C/[C@H]2[C@H](CC1)C2(C)C | – | inactive | inactive | inactive | inactive | inactive | <30 | inactive | inactive | inactive | 5.09
C/C1=C\[C@H]2[C@H](CC[C@@]3(C)O[C@@H]3[C@H]3[C@@H](OC(=O)c4ccccc4)[C@@H](C)C[C@]3(O)C1=O)C2(C)C | inactive | inactive | inactive | inactive | inactive | inactive | 48 | inactive | inactive | inactive | –
CC(=O)O[C@@H]1[C@@H]2[C@H]3O[C@]3(C)CC[C@H]3[C@H](/C=C(\C)C(=O)[C@@]2(OC(C)=O)C[C@@H]1C)C3(C)C | inactive | inactive | inactive | inactive | inactive | inactive | <30 | inactive | inactive | inactive | –
C=C1CC[C@H]2[C@H](/C=C(\C)C(=O)[C@@]3(OC(=O)/C=C/c4ccccc4)C[C@H](C)[C@H](O)[C@@H]3[C@H]1O)C2(C)C | inactive | inactive | inactive | inactive | inactive | inactive | <30 | inactive | inactive | inactive | –
